According to ChEMBL document CHEMBL2417486, “Exploring natural product chemistry and biology with multicomponent reactions. 5. Discovery of a novel tubulin-targeting scaffold derived from the rigidin family of marine alkaloids” (J Med Chem, 2013):
Values after ≈ are worked out from the molar mass of the structure shown. Active and inactive are the calls of the source. The calls are words filed in the database; no cut-off is given here.

Columns and labels:
[1] = test system: HeLa; test: Cell cycle arrest in human HeLa cells assessed as accumulation at G2/M phase at 1 uM after 32 hrs using Vybrant Orange staining by flow cytometry relative to control; format: functional, cell-based
Outline: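 HeLa cells at 70–80% confluence were seeded at 2 × 10^5 per well in DMEM/10% FBS with penicillin G and streptomycin, left to adhere overnight, then treated at 1 µM for 32 h (0.1% DMSO control). Washed, trypsinized, stained 30 min at 37 °C with 10 µM Vybrant Orange in medium, then analysed by flow cytometry for DNA content.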

[2] = test system: MCF7; test: Growth inhibition of human MCF7 cells after 48 hrs by MTT assay; format: functional; settings: MCF7, 48 h
Outline: (§1)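 Cells seeded at 4 × 10^3 per well, grown 24 h, then treated 48 h at 0.004–100 µM from 100 or 25 mM DMSO stocks. Controls were 0.1% DMSO and phenyl arsine oxide. MTT (5 mg/mL) added for 2 h, formazan dissolved in DMSO, A490 read. […] HeLa/MCF-7 in DMEM, MES-SA lines in RPMI-1640, all with 10% FBS.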

[3] = test system: HeLa; test: Growth inhibition of human HeLa cells after 48 hrs by MTT assay; format: functional; outline: as §1
[4] = test system: UMSCC22B; test: Growth inhibition of human UM-SCC-22B cells after 48 hrs by MTT assay; format: functional
[5] = Growth inhibition of human UM-SCC-10B cells after 48 hrs by MTT assay; format: functional
[6] = Growth inhibition of human UM-SCC-22A cells after 48 hrs by MTT assay; format: functional
[7] = Growth inhibition of human UM-SCC-10A cells after 48 hrs by MTT assay; format: functional; settings: UMSCC-10A
[8] = test system: B16-F10; test: Growth inhibition of mouse B16F10 cells after 48 hrs by MTT assay; format: functional; settings: B16-F10, 48 h
[9] = test system: A549; test: Growth inhibition of human A549 cells after 48 hrs by MTT assay; format: functional; settings: A549, 48 h
[10] = test system: SK-MEL-28; test: Growth inhibition of human SK-MEL-28 cells after 48 hrs by MTT assay; format: functional; settings: SK-MEL-28, 48 h
[11] = Growth inhibition of human U373 cells after 48 hrs by MTT assay; format: functional, U-373MG ATCC; settings: U373 MG
[12] = Growth inhibition of human Hs683 cells after 48 hrs by MTT assay; format: functional; settings: Hs 683, 48 h
[13] = Aqueous solubility of the compound by spectrophotometric analysis; format: physicochemical
Outline: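 Compound dispersed in ultrapure water at >0.5 mg/mL; supernatant centrifuged repeatedly until no pellet remained, then diluted 1:2 (solution:DMSO). Concentration read from absorbance at peak 335–336 nm against a calibration line made in 1:2 water/DMSO, and corrected for the DMSO dilution.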

[14] = biological target: T1, Tubulin beta (Homo sapiens) (UniProt P68371+Q9H4B7+Q13509+P04350+Q3ZCM7+P07437+Q13885+Q9BVA1+Q9BUF5+A6NNZ2); test: Inhibition of [3H] radiolabelled colchicine binding to tubulin beta (unknown origin) at 1 uM by DEAE-cellulose filter method; format: protein assay
[15] = biological target: T1, Tubulin beta (Homo sapiens); test: Inhibition of [3H] radiolabelled colchicine binding to tubulin beta (unknown origin) at 5 uM by DEAE-cellulose filter method; format: protein assay
[16] = Inhibition of bovine brain tubulin polymerization preincubated for 15 mins followed by GTP addition measured after 20 mins by turbidimetric analysis; design: species or system Bos taurus
Outline: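 Bovine brain tubulin at 10 µM (1.0 mg/mL) in 0.8 M monosodium glutamate (pH 6.6 in 2 M stock) was preincubated with varying compound concentrations for 15 min at 30 °C, then cooled to 0 °C. After addition of 0.4 mM GTP, samples were warmed to 30 °C and assembly followed by turbidity at 350 nm.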

[17] = test system: HeLa; test: Antimitotic activity in human HeLa cells assessed as effect on spindle length at 1 to 10 nM after 3 hrs by Hoechst 33342 staining based inverted microscopic analysis; format: functional, cell-based
Outline: (§2)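 HeLa cells grown in EMEM with 10% FBS, sodium pyruvate and sodium bicarbonate; treated 3 h with compound (DMSO stock prediluted in medium) or 0.1% DMSO carrier. Fixed in methanol at -20°C for 30 min, blocked in 3% BSA/PBS 1 h, mouse anti-tubulin plus rabbit anti-pericentrin overnight at 4 °C, Alexafluor secondaries, Hoechst 33342 for DNA; epifluorescence imaging with Apotome.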

[18] = Growth inhibition of human doxorubicin-resistant MES-SA/Dx5 cells after 48 hrs by MTT assay; format: functional; settings: MES-SA/Dx5, 48 h
Outline: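 Cells seeded at 4 × 10^3 per well, grown 24 h, then treated 48 h at 0.004–100 µM from 100 or 25 mM DMSO stocks. Controls were 0.1% DMSO and phenyl arsine oxide. MTT (5 mg/mL) added for 2 h, formazan dissolved in DMSO, A490 read.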

[19] = Growth inhibition of human MES-SA cells after 48 hrs by MTT assay; format: functional; outline: as §1
[20] = test system: HeLa; test: Antimitotic activity in human HeLa cells assessed as disruption of mitotic microtubule organization at 10 to 100 nM after 3 hrs by Hoechst 33342 staining based inverted microscopic analysis; format: functional, cell-based; outline: as §2
[21] = test system: HeLa; test: Antimitotic activity in human HeLa cells assessed as disruption of interphase microtubule organization at 10 to 100 nM after 3 hrs by Hoechst 33342 staining based inverted microscopic analysis; format: functional, cell-based; outline: as §2
[22] = test system: HeLa; test: Antimitotic activity in human HeLa cells assessed as mitotic microtubule organization at 1 to 10 nM after 3 hrs by Hoechst 33342 staining based inverted microscopic analysis; format: functional, cell-based; outline: as §2
[23] = test system: HeLa; test: Antimitotic activity in human HeLa cells assessed as interphase microtubule organization at 1 to 10 nM after 3 hrs by Hoechst 33342 staining based inverted microscopic analysis; format: functional, cell-based; outline: as §2

Q: Which Activity [1] does the source give for `O=C(c1ccccc1)c1[nH]c2[nH]cnc(=O)c2c1-c1cncc(Br)c1` here?
A: Active

Q: What about the GI50 [2] of the same compound?
A: 0.087 µM

Q: What about the GI50 [3] of the same compound?
A: 0.08 µM

Q: What about the GI50 [4] of the same compound?
A: 0.02 µM

Q: And the GI50 [5]?
A: 0.13 µM

Q: What about the GI50 [6] of the same compound?
A: 0.12 µM

Q: And the GI50 [7]?
A: 0.09 µM

Q: What about the GI50 [8] of the same compound?
A: 0.04 µM

Q: And the GI50 [9]?
A: 0.02 µM

Q: And the GI50 [10]?
A: 0.02 µM

Q: And the GI50 [11]?
A: 0.03 µM

Q: And the GI50 [12]?
A: 0.02 µM

Q: What about the solubility [13] of the same compound?
A: 30 µM (≈ 11.9 µg/mL)

Q: Which results are given for `O=C(c1ccccc1)c1[nH]c2[nH]cnc(=O)c2c1-c1ccccc1`?
A: inhibition [14]: 58%; inhibition [15]: 88%; IC50 [16]: 1.2 µM; GI50 [2]: 0.04 µM; GI50 [3]: 0.035 µM; Activity [17]: inactive; GI50 [8]: 0.02 µM; GI50 [9]: 0.01 µM; GI50 [10]: < 0.01 µM; GI50 [11]: < 0.01 µM; GI50 [12]: 0.01 µM; GI50 [18]: 0.07 µM; GI50 [19]: 0.03 µM; Activity [20]: Active; solubility [13]: 10 µM (≈ 3.15 µg/mL); Activity [21]: Active; Activity [22]: inactive; Activity [23]: inactive

Q: With `O=C(c1ccccc1)c1[nH]c2[nH]cnc(=O)c2c1-c1cc(Br)cc(Br)c1` as the compound, how does the inhibition [15] read?
A: 71%

Q: What about the IC50 [16] of the same compound?
A: 1.6 µM

Q: What about the Activity [1] of the same compound?
A: Active

Q: What about the GI50 [2] of the same compound?
A: 0.095 µM

Q: And the GI50 [3]?
A: 0.095 µM

Q: What about the Activity [17] of the same compound?
A: inactive

Q: What about the GI50 [4] of the same compound?
A: 0.02 µM

Q: What about the GI50 [5] of the same compound?
A: 0.1 µM

Q: And the GI50 [6]?
A: 0.11 µM

Q: What about the GI50 [7] of the same compound?
A: 0.09 µM

Q: And the GI50 [8]?
A: 0.05 µM

Q: And the GI50 [9]?
A: 0.03 µM

Q: What about the GI50 [10] of the same compound?
A: 0.02 µM

Q: And the GI50 [11]?
A: 0.03 µM

Q: And the GI50 [12]?
A: 0.02 µM

Q: And the GI50 [18]?
A: 0.394 µM

Q: What about the GI50 [19] of the same compound?
A: 0.081 µM

Q: And the Activity [20]?
A: Active

Q: What about the solubility [13] of the same compound?
A: 40 µM (≈ 18.9 µg/mL)

Q: What about the Activity [21] of the same compound?
A: Active

Q: What about the Activity [22] of the same compound?
A: inactive

Q: And the Activity [23]?
A: inactive
